Measurements: ChEMBL document CHEMBL3085692, “Violapyrones A-G, α-pyrone derivatives from Streptomyces violascens isolated from Hylobates hoolock feces” (J Nat Prod, 2013)
Converted amounts (≈) assume the structure as drawn. The source made the active and inactive calls. No cut-off for these calls is given here.

How the values were obtained:
[1] = tested on: Aspergillus niger; test: Antimicrobial activity against Aspergillus niger ATCC 1015 by micro broth dilution method; format: functional
In short: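 Antifungal MIC against A. niger, reported as the mean of three independent experiments. Amphotericin B served as the reference antifungal.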

[2] = tested on: Candida albicans; test: Antimicrobial activity against Candida albicans ATCC 10231 by micro broth dilution method; format: functional
In short: (§1)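 Endpoint is the minimal inhibitory concentration (MIC), reported as the mean of three independent experiments. Reference drugs were ciprofloxacin for the bacteria and amphotericin B for the fungi. E. coli ATCC 25922 and P. aeruginosa ATCC 27853 were tested in a panel with B. subtilis ATCC 6633 and S. aureus ATCC 25923.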

[3] = tested on: Pseudomonas aeruginosa; test: Antimicrobial activity against Pseudomonas aeruginosa ATCC 27853 by micro broth dilution method; format: functional, organism-based; in short: as §1
[4] = tested on: Escherichia coli; test: Antimicrobial activity against Escherichia coli ATCC 25922 by micro broth dilution method; format: functional, organism-based; in short: as §1
[5] = tested on: Staphylococcus aureus; test: Antimicrobial activity against Staphylococcus aureus ATCC 25923 by micro broth dilution method; format: functional
In short: (§2)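 Bacterial panel run against B. subtilis ATCC 6633 and S. aureus ATCC 25923. Read-out is minimal inhibitory concentration (MIC), reported as the mean of three independent experiments. Ciprofloxacin served as the reference antibacterial.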

[6] = tested on: Bacillus subtilis; test: Antimicrobial activity against Bacillus subtilis ATCC 6633 by micro broth dilution method; format: functional; in short: as §2
[7] = tested on: HCT-116; test: Cytotoxicity against human HCT116 cells by MTT assay; format: functional, cell-based
In short: (§3)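 MTT read-out measured on a microplate reader, with IC50 derived for each of the five lines (BGC-823, HepG2, H460, HeLa, HCT-116). Adriamycin was the positive control.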

[8] = tested on: HeLa; test: Cytotoxicity against human HeLa cells by MTT assay; format: functional, cell-based; in short: as §3
[9] = tested on: HepG2; test: Cytotoxicity against human HepG2 cells by MTT assay; format: functional, cell-based
[10] = Cytotoxicity against human H460 cells by MTT assay; format: functional, cell-based; conditions: NCI-H460; in short: as §3
[11] = Cytotoxicity against human BGC823 cells by MTT assay; format: functional, cell-based; conditions: BGC-823; in short: as §3

SMILES | Activity [1] | Activity [2] | Activity [3] | Activity [4] | Activity [5] | Activity [6] | IC50 [7] [µM] | IC50 [8] [µM] | IC50 [9] [µM] | IC50 [10] [µM] | IC50 [11] [µM] | MIC [5] [µg/mL] | MIC [6] [µg/mL] | MIC [1] [µg/mL]
Cc1c(O)cc(CCCCC(C)(C)O)oc1=O | inactive | inactive | inactive | inactive | inactive | inactive | > 200 | > 200 | > 200 | > 200 | > 200 |  |  | 
Cc1c(O)cc(CCCCC(C)C)oc1=O | inactive | inactive | inactive | inactive |  |  | > 200 | > 200 | > 200 | > 200 | > 200 | 4 (≈ 17.8 µM) | 4 (≈ 17.8 µM) | 
CC(=O)C(C)CCCCc1cc(O)c(C)c(=O)o1 (centres undefined) | inactive | inactive | inactive | inactive |  | inactive | > 200 | > 200 | > 200 | > 200 | > 200 | 128 (≈ 507 µM) |  | 
O=C(O)c1cn(C2CC2)c2cc(N3CCNCC3)c(F)cc2c1=O [CIPROFLOXACIN] |  |  |  |  |  |  |  |  |  |  |  | 0.5 (≈ 1.51 µM) | 0.12 (≈ 0.362 µM) | 
Cc1c(O)cc(CCCC(C)C)oc1=O | inactive | inactive | inactive | inactive |  |  | > 200 | > 200 | > 200 | > 200 | > 200 | 8 (≈ 38 µM) | 32 (≈ 152 µM) | 
Cc1c(O)cc(CCCCC(C)[C@H](C)O)oc1=O (some centres undefined) | inactive | inactive | inactive | inactive |  |  | > 200 | > 200 | > 200 | > 200 | > 200 | 128 (≈ 503 µM) | 128 (≈ 503 µM) | 
C[C@@H]1[C@H](O)[C@@H](C)/C=C/C=C/C=C/C=C/C=C/C=C/C=C/[C@H](O[C@@H]2O[C@H](C)[C@@H](O)[C@H](N)[C@@H]2O)C[C@@H]2O[C@](O)(C[C@@H](O)C[C@@H](O)[C@H](O)CC[C@@H](O)C[C@@H](O)CC(=O)O[C@H]1C)C[C@H](O)[C@H]2C(=O)O [AMPHOTERICIN B] |  |  |  |  |  |  |  |  |  |  |  |  |  | 1 (≈ 1.08 µM)
COc1cc(CCCCC(C)(C)O)oc(=O)c1C | inactive | inactive | inactive | inactive |  | inactive | > 200 | > 200 | > 200 | > 200 | > 200 | 128 (≈ 503 µM) |  | 
COc1cccc2c1C(=O)c1c(O)c3c(c(O)c1C2=O)C[C@@](O)(C(=O)CO)C[C@@H]3O[C@H]1C[C@H](N)[C@H](O)[C@H](C)O1 [DOXORUBICIN] |  |  |  |  |  |  | 1.38 | 0.97 |  | 0.98 | 1.48 |  |  | 
CCC(C)CCCCc1cc(O)c(C)c(=O)o1 (centres undefined) | inactive | inactive | inactive | inactive |  |  | > 200 | > 200 | > 200 | > 200 | > 200 | 16 (≈ 67.1 µM) | 16 (≈ 67.1 µM) | 
